bCat nuc transl: beta-catenin nuclear translocation modulation; HeLa beta-catenin nuclear translocation, immunofluorescence imaging; nuclear translocation activity, % at 5 µM; actives 0.3% (n = 190,000); AID 1665;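 active = nuclear translocation activity above 50% at 5 µM, with a well cell count of 50 or more; inconclusive = wells under 50 cells across six images, flagged as toxic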;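 also: per-cell ratio of nuclear to cytoplasmic median beta-catenin stain intensity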
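assay system = human HeLa cells, endogenous beta-catenin | times = compound treatment 24 h, 37°C, 5% CO2 | detection = Anti-beta-catenin immunofluorescence on PFA-fixed, Triton-permeabilized cells, DAPI nuclei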
ROMK primary: human ROMK K+ channel modulation, primary screen | Tet-inducible ROMK, thallium flux fluorescence; actives lie on both sides | B-score at 10 µM | actives 2% (n = 130,000) | AID 1918;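 active = signal ratio slope over the read window, or its plate-corrected B-score, at least 3 SD from the plate mean, either direction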;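 also: B-score of the F/F0 ratio slope over 7 to 12 s after thallium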
Target sequence (P48048 whole entry, looked up): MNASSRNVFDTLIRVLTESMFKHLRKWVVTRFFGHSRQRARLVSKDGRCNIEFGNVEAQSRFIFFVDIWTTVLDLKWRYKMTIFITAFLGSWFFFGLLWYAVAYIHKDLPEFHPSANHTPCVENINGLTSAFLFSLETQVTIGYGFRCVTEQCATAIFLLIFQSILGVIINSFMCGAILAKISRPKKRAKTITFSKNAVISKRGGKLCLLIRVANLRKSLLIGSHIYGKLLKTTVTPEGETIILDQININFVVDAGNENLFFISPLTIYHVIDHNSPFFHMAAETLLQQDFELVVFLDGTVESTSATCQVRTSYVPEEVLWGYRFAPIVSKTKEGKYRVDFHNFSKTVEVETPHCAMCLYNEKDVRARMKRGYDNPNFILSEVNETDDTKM
MT stabilize HCS: microtubule stabilizers in HeLa cells. HeLa tubulin immunostaining HCS, 24 h; share of cells brighter than vehicle mean+2SD. % tubulin-high responders, % at 10 µM. actives 0.83% (n = 200,000). AID 2205;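 active = plate Z-score above 3 for both tubulin-high and condensed-nucleus cell shares, with cell loss under 80%, at 10 µM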;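 also: anti alpha tubulin signal scored within the nucleus-defined area of each cell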
ROMK hit retest: human ROMK channel modulation, retest confirmation; shares compounds with ROMK primary; ROMK thallium flux, fluorescence ratio; hits give low values; normalized thallium flux (F/F0 slope) at 10 µM; actives 54% (n = 3,000);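 active = Flux at 10 µM at least 3 SD below or above vehicle control mean in one or both replicates; inconclusive = no clear call, values can overlap the other calls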
A number is an active result. Shown are actives, neighbours in structure and some others; about 1.9% of the full set was active somewhere.

How did COC(=O)c1ccc2c(c1)C(C)(C)C(/C=C/c1ccc(OC)c(OC)c1OC)=[N+]2C do in these assays?
bCat nuc transl: inactive; MT stabilize HCS: inactive; ROMK hit retest: 0.0584

Results for COc1cc(C(=O)N2CCN(c3ncnc4sc(C)c(C)c34)CC2)cc(OC)c1OC ?
bCat nuc transl: inactive; MT stabilize HCS: inactive; ROMK hit retest: inactive

Results for CCCCNC(=O)CN1C(=O)c2cccc(N)c2C1=O ?
bCat nuc transl: inactive; ROMK primary: inactive; MT stabilize HCS: inactive; ROMK hit retest: 0.055

What do the screens show for `Cc1ccc(-n2nc(C)c(=O)c(-c3ccccc3)c2NC(=O)C(C)C)cc1`?
bCat nuc transl: inactive

Results for O=C1c2cccc3c(N4CCCCC4)ccc(c23)C(=O)N1c1ccc(O)cc1 ?
bCat nuc transl: inactive; ROMK primary: -3.1; MT stabilize HCS: inactive; ROMK hit retest: 0.051

How did CC1CCC2C(=O)N(c3ccc(Cc4ccncc4)cc3)C(=O)C2C1 (configuration not stated) do in these assays?
bCat nuc transl: inactive; ROMK primary: -3.1; MT stabilize HCS: inactive; ROMK hit retest: inconclusive

Results for COc1ccccc1C(=O)Oc1ccc2c(c1)O/C(=C\c1ccncc1)C2=O ?
bCat nuc transl: inactive; MT stabilize HCS: inactive; ROMK hit retest: 0.061

Results for O=C(Nc1ccc[n+](CC(=O)c2cccc3ccccc23)c1)c1ccccc1 ?
bCat nuc transl: inactive; ROMK primary: -2.79; MT stabilize HCS: inactive; ROMK hit retest: 0.0558

Results for COc1cccc(NC(=O)COC(=O)c2nc3nccc(C)n3n2)c1 ?
bCat nuc transl: inactive; MT stabilize HCS: inactive

What do the screens show for `CN1CC(=O)N(CC(=O)Nc2cccc(S(=O)(=O)N3CCOCC3)c2)C1=O`?
bCat nuc transl: inactive; ROMK primary: inactive; MT stabilize HCS: inactive

Results for Cc1cccc(NC(=O)c2cnn(-c3ccc(F)cc3)c2C2CCNCC2)c1C ?
bCat nuc transl: inactive; ROMK primary: inactive

What do the screens show for `COc1cc(CNc2ccc(CNc3ncn[nH]3)cc2)ccc1OCc1ccccc1`?
bCat nuc transl: inactive; MT stabilize HCS: inactive

What do the screens show for `O=S(=O)(NC1=NCCC1)c1cccc(NC(=S)NCCc2ccccc2)c1`?
bCat nuc transl: inactive; ROMK primary: inactive; MT stabilize HCS: inactive

Results for O=C(Nc1ccnc(-c2ccncc2)n1)C1CC1 ?
bCat nuc transl: inactive; ROMK primary: inactive; MT stabilize HCS: inactive

What do the screens show for `CC1(C)CC(/C=C/c2ccccc2)=Nc2ccccc2N1`?
bCat nuc transl: inactive; ROMK hit retest: 0.036

What do the screens show for `O=C(/C=C/c1ccc([N+](=O)[O-])cc1)NCc1ccccn1`?
ROMK primary: inactive; MT stabilize HCS: inactive

Results for O=C(CC(Nc1ccccc1)c1ccccc1)C1CC1 (configuration not stated) ?
bCat nuc transl: inactive

How did Cc1cc(C)cc(OCC(=O)OCc2nnc(-c3ccccc3)o2)c1 do in these assays?
bCat nuc transl: inactive; ROMK primary: inactive; MT stabilize HCS: inactive

Results for Cc1cc(Cl)c(S(=O)(=O)Nc2ccon2)cc1OCC(=O)NC1CCCCC1 ?
bCat nuc transl: inactive; MT stabilize HCS: inactive

What do the screens show for `N#CC1=C(N)C(C#N)(C#N)C(c2cccnc2)C2CN(C(=O)OCc3ccccc3)CC=C12` (configuration not stated)?
bCat nuc transl: inactive; MT stabilize HCS: inactive

Results for Cc1ccc(C(=O)N2CCN(c3ccc([N+](=O)[O-])cc3-n3cccc3)CC2)cc1 ?
bCat nuc transl: inactive; ROMK primary: inactive

Results for CCn1ccnc1CN(C)C(=O)CCc1nnc(CCCc2ccccc2)o1 ?
bCat nuc transl: inactive; ROMK primary: inactive; MT stabilize HCS: inactive

Results for Cc1ccc(NC(=O)c2cccc(OCc3c(C)noc3C)c2)cc1 ?
ROMK primary: inactive; MT stabilize HCS: inactive

What do the screens show for `COC(=O)c1sc(SC)c(-c2ccon2)c1C`?
bCat nuc transl: inactive

Results for CCOC(=O)C(=NCCCN(C)C)NNc1ccc(Br)cc1 ?
bCat nuc transl: inactive; MT stabilize HCS: inactive

How did Cn1nnnc1SCCOc1ccc(C#N)cc1 do in these assays?
bCat nuc transl: inactive; ROMK primary: inactive; MT stabilize HCS: inactive

What do the screens show for `N=c1n(CCN2CCCCC2)c2ccccc2n1CC(O)c1ccc(Cl)c(Cl)c1` (configuration not stated)?
bCat nuc transl: inactive; ROMK primary: -4.54; MT stabilize HCS: inactive; ROMK hit retest: 0.0461

Results for Cc1nc(-c2ccccc2)nc2[nH]c(-c3ccccc3)cc(=O)c12 ?
ROMK primary: inactive; MT stabilize HCS: inactive

Results for C#CCn1cc(/C=N/Nc2nc3ccccc3[nH]2)c2ccccc21 ?
bCat nuc transl: inactive; MT stabilize HCS: inactive

What do the screens show for `CC1=CN2C(=N)/C(=C\c3cn(CCCOc4ccccc4)c4ccccc34)C(=O)N=C2S1`?
bCat nuc transl: inactive; MT stabilize HCS: inactive

What do the screens show for `O=C1N/C(=C/c2ccc(N3CCOCC3)o2)C(=O)N1c1cccc(Cl)c1`?
bCat nuc transl: inactive; ROMK primary: -4.88; MT stabilize HCS: inactive; ROMK hit retest: 0.0387

What do the screens show for `CC(=O)c1c(C)nn(C(C)CC(=O)O)c1C` (configuration not stated)?
bCat nuc transl: inactive; MT stabilize HCS: inactive; ROMK hit retest: inactive

Results for Cc1sc2nc(CN3CCCCC3)nc(N3CCN(C(=O)c4ccco4)CC3)c2c1C ?
bCat nuc transl: inactive; ROMK primary: inactive; MT stabilize HCS: inactive

What do the screens show for `COc1ccc(C2C(C#N)=C(N)Oc3cc4c(cc32)OCO4)cc1` (configuration not stated)?
MT stabilize HCS: inactive

What do the screens show for `CCn1c(Cc2ccccc2)nnc1SCC(=O)Nc1ccccc1O`?
bCat nuc transl: inactive; ROMK primary: inactive; MT stabilize HCS: inactive

Results for Cc1cc(-c2nnc(-c3cccc(Cl)c3)o2)no1 ?
bCat nuc transl: inactive

How did N#C/C(=C\c1ccccc1)C(=O)N(c1ccccn1)C1CCCCC1 do in these assays?
bCat nuc transl: inactive; MT stabilize HCS: inactive; ROMK hit retest: 0.045

How did CCOc1cccc(C2C(C(=O)c3ccc(C)o3)=C(O)C(=O)N2c2nccs2)c1 (configuration not stated) do in these assays?
bCat nuc transl: inactive; ROMK primary: -5.41; MT stabilize HCS: inactive; ROMK hit retest: 0.0379

Results for NS(=O)(=O)c1ccc(NC(=O)COC(=O)COc2ccc(Cl)cc2)cc1 ?
bCat nuc transl: inactive; ROMK primary: inactive; MT stabilize HCS: inactive

What do the screens show for `CCn1c(SCC(=O)Nc2ccccc2N2CCCCC2)nc2c1c(=O)n(C)c(=O)n2C`?
MT stabilize HCS: inactive; ROMK hit retest: inactive

What do the screens show for `N#CC1=C(N)C(C#N)(C#N)C(c2cccnc2)C2COCC=C12` (configuration not stated)?
ROMK primary: -6.09; MT stabilize HCS: inactive; ROMK hit retest: 0.057

How did Cc1ccc(/C=C2/NC(=O)N(c3ccccc3)C2=O)o1 do in these assays?
bCat nuc transl: inactive; MT stabilize HCS: inactive

What do the screens show for `Cc1cc(C)nc(SCC(=O)c2cc3ccccc3oc2=O)n1`?
ROMK primary: -4.05; MT stabilize HCS: inactive; ROMK hit retest: 0.0596

Results for CCN(CC)S(=O)(=O)c1ccc(N=Cc2c(C)c(C#N)c(=O)n(C)c2O)cc1 ?
bCat nuc transl: inactive; MT stabilize HCS: inactive
